One molecule from ChEMBL document CHEMBL5154945, “Discovery and Optimization of Pyrrolopyrimidine Derivatives as Selective Disruptors of the Perinucleolar Compartment, a Marker of Tumor Progression toward Metastasis” (J Med Chem, 2022) can be followed below.

As usually defined, the IC50 is the concentration that gives 50% inhibition.

Data set [1] has as its system PC-3M. In words: Anticancer activity in human PC-3M cells expressing PTB/GFP fusion protein assessed as perinucleolar compartment disassembly and measured after 24 hrs by Hoechst 33342 staining based microscopic method. The format is functional, cell-based. As to conditions: read-out: IC50. The method in brief: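 Imaged by high-content microscopy. Nuclei with PNC spots ≥3 and >0 scored positive. PNC prevalence % = PNC-positive nuclei/total nuclei ×100, normalized to DMSO (0% activity) and 0% PNC (−100%). IC50 from concentration-response.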

Data set [2] in a line: Permeability of the compound at pH 7.4 incubated for 30 mins by UV plate reader based PAMPA assay. To be noted: pampa, pH 7.4, 0.5 h.
Data set [3] in a line: Microsomal stability in CD1 mouse liver microsomes assessed as half life measured upto 60 mins in presence of NADPH by LC-MS analysis. To be noted: mouse, microsomes, 1 h.
Data set [4] concerns PC-3M. In words: Antiproliferative activity against human PC-3M cells expressing PTB/GFP fusion protein assessed as cell growth inhibition and measured every four hrs for 130 hrs by IncuCyte zoom live cell analysis. Type of data set: functional, cell-based. The method in brief:
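PC3M-PTB1-GFP cells in DMEM/10% FBS, seeded at 1.25×10^4 cells/ml and left overnight at 37 °C, 5% CO2. Compound added to give 11 final concentrations, 10 nM to 20 μM. Brightfield images taken every 4 h for about 130 h; percent confluence measured.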

Each structure is given as a SMILES string. Calls of active or inactive are those of the source. No cut-off for these calls is given here.

`N=c1c2c(-c3ccccc3)cn(Cc3ccccc3)c2ncn1C1CCOCC1`: the IC50 with PC-3M [1] was above 20 µM. Moreover, in data set [2], the permeability is listed as 1729 10^-6 cm/s. In data set [3], the t1/2 was found to be 5.2 min. Besides, the outcome with PC-3M [4] was Active.
